Data as given in ChEMBL document CHEMBL1138555, “N-acylated and N,N'-diacylated imidazolidine-2-thione derivatives and N,N'-diacylated tetrahydropyrimidine-2(1H)-thione analogues: synthesis and antiproliferative activity” (Eur J Med Chem, 2009).

Columns and labels:
Type in all cases: functional
[1] = system: HOP-62; assay: Growth inhibition of human HOP62 cells after 48 hrs by sulforhodamine B assay; details: HOP-62, 48 h
How it was run: (§1)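 NCI screen panel. Five 10-fold concentrations from 10^-4 to 10^-8 M. Exposure for the last 48 h of a 72 h incubation. Growth estimated by sulforhodamine B protein assay. GI50 is the concentration giving 50% growth inhibition. Where that level was not reached or was exceeded, the value is given as above or below the highest or lowest concentration tested.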

[2] = system: NCI-H460; assay: Growth inhibition of human NCI-H460 cells after 48 hrs by sulforhodamine B assay; details: NCI-H460, 48 h; how it was run: as §1
[3] = system: PC-3; assay: Growth inhibition of human PC3 cells after 48 hrs by sulforhodamine B assay; details: PC-3, 48 h; how it was run: as §1
[4] = system: UACC-62; assay: Growth inhibition of human UACC62 cells after 48 hrs by sulforhodamine B assay; details: UACC-62, 48 h
How it was run: (§2)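 NCI in vitro panel screen. Compounds tested at five 10-fold dilutions, 10^-4 to 10^-8 M. Cells in 96-well plates were exposed for the last 48 h of a 72 h incubation. Viability/growth was read by sulforhodamine B protein assay. GI50 is the concentration giving 50% growth inhibition. Values beyond the tested range are reported as greater or less than the maximum or minimum concentration.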

[5] = system: M14; assay: Growth inhibition of human M14 cells after 48 hrs by sulforhodamine B assay; details: M14, 48 h; how it was run: as §1
[6] = system: SK-OV-3; assay: Growth inhibition of human SKOV3 cells after 48 hrs by sulforhodamine B assay; details: SK-OV-3, 48 h; how it was run: as §1
[7] = system: UACC-257; assay: Growth inhibition of human UACC257 cells after 48 hrs by sulforhodamine B assay; details: UACC-257, 48 h; how it was run: as §2
[8] = system: SR; assay: Growth inhibition of human SR cells after 48 hrs by sulforhodamine B assay; how it was run: as §2
[9] = system: LOX IMVI; assay: Growth inhibition of human LOXIMVI cells after 48 hrs by sulforhodamine B assay; how it was run: as §1
[10] = system: MDA-MB-231; assay: Growth inhibition of human MDA-MB-231 cells after 48 hrs by sulforhodamine B assay; details: MDA-MB-231, 48 h; how it was run: as §1
[11] = system: HT-29; assay: Growth inhibition of human HT-29 cells after 48 hrs by sulforhodamine B assay; details: HT-29, 48 h; how it was run: as §1
[12] = system: NCI-H23; assay: Growth inhibition of human NCI-H23 cells after 48 hrs by sulforhodamine B assay; details: NCI-H23, 48 h; how it was run: as §1
[13] = system: NCI/ADR-RES; assay: Growth inhibition of human NCI/ADR-RES cells after 48 hrs by sulforhodamine B assay; how it was run: as §1
[14] = system: U-251; assay: Growth inhibition of human U251 cells after 48 hrs by sulforhodamine B assay; details: U-251, 48 h; how it was run: as §2
[15] = system: SW-620; assay: Growth inhibition of human SW620 cells after 48 hrs by sulforhodamine B assay; details: SW-620, 48 h; how it was run: as §2
[16] = system: OVCAR-3; assay: Growth inhibition of human OVCAR-3 cells after 48 hrs by sulforhodamine B assay; details: OVCAR-3, 48 h; how it was run: as §1
[17] = system: HCT-116; assay: Growth inhibition of human HCT116 cells after 48 hrs by sulforhodamine B assay; details: HCT-116, 48 h; how it was run: as §1
[18] = system: SN12C; assay: Growth inhibition of human SN12C cells after 48 hrs by sulforhodamine B assay; how it was run: as §2
[19] = system: COLO 205; assay: Growth inhibition of human COLO205 cells after 48 hrs by sulforhodamine B assay; details: COLO 205, 48 h; how it was run: as §1
[20] = system: CAKI-1; assay: Growth inhibition of human Caki1 cells after 48 hrs by sulforhodamine B assay; details: CAKI-1, 48 h; how it was run: as §1
[21] = system: EKVX; assay: Growth inhibition of human EKVX cells after 48 hrs by sulforhodamine B assay; how it was run: as §1
[22] = system: SK-MEL-2; assay: Growth inhibition of human SK-MEL-2 cells after 48 hrs by sulforhodamine B assay; details: SK-MEL-2, 48 h; how it was run: as §1
[23] = system: CCRF-CEM; assay: Growth inhibition of human CCRF-CEM cells after 48 hrs by sulforhodamine B assay; how it was run: as §1
[24] = system: DU-145; assay: Growth inhibition of human DU145 cells after 48 hrs by sulforhodamine B assay; details: DU-145, 48 h; how it was run: as §1
[25] = system: Malme-3M; assay: Growth inhibition of human MALME-3M cells after 48 hrs by sulforhodamine B assay; how it was run: as §1
[26] = system: SF-268; assay: Growth inhibition of human SF268 cells after 48 hrs by sulforhodamine B assay; details: SF-268, 48 h; how it was run: as §1

Work on `N#C/C(=C\N1CCN(C(=O)c2ccco2)C1=S)C(=O)Nc1ccc(Cl)cc1` yielded a GI50 [1] of 25.7 µM, a GI50 [2] of 19.9 µM and a GI50 [3] of 18.9 µM. For the same compound, the GI50 [4] was 16.9 µM, the GI50 [5] was 14.2 µM and the GI50 [6] was 41.2 µM. The GI50 [7] was 16.5 µM, the GI50 [8] was 1600 nM and the GI50 [9] was 16.7 µM. It also gave a GI50 [10] of 18.4 µM, a GI50 [11] of 21.4 µM and a GI50 [12] of 12.3 µM. The GI50 [13] was 28.1 µM, the GI50 [14] was 17.3 µM and the GI50 [15] was 17.3 µM. For the same compound, the GI50 [16] was 15.5 µM, the GI50 [17] was 15.2 µM and the GI50 [18] was 11.8 µM. For the same compound, the GI50 [19] was 25.6 µM, the GI50 [20] was 13.2 µM and the GI50 [21] was 10 nM. For the same compound, the GI50 [22] was 16.7 µM, the GI50 [23] was 22.5 µM and the GI50 [24] was 15.9 µM. For the same compound, the GI50 [25] was 21.4 µM and the GI50 [26] was 17.8 µM.
